The source made the active and inactive calls. No cut-off for these calls is given here.
Experiments:
[1] = test system: HepG2; assay: Antiproliferative activity against human HepG2 cells after 24 hrs by MTT assay; type: functional, cell-based; conditions: HepG2, 24 h
Method in brief: (§1)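 Cells grown in DMEM with 10% heat-inactivated fetal calf serum at 37 °C, 5% CO2; 3 × 10^5 cells/well plated overnight, then exposed in triplicate to a range of concentrations for 24 h. MTT (5 mg/mL) was added for the final 4 h, formazan dissolved in DMSO, absorbance at 570 nm. IC50 is the mean of dose–response curves from at least three independent experiments.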

[2] = test system: Bel-7402; assay: Antiproliferative activity against human Bel7402 cells after 24 hrs by MTT assay; type: functional, cell-based; conditions: Bel-7402, 24 h; method in brief: as §1
[3] = Toxicity in human L02 cells assessed as induction of nitric oxide release at 100 uM […] by Griess assay; type: cell-based; conditions: l02, 100 µM
[4] = test system: Bel-7402; assay: Induction of nitric oxide release in human Bel7402 cells at 100 uM […] by Griess assay; type: functional, cell-based
[5] = test system: Bel-7402; assay: Antiproliferative activity against human Bel7402 cells at 10 uM after 24 hrs by MTT assay; type: functional; conditions: for inhibition of growth at 10 µM: Bel-7402, 24 h, read-out: GI
Method in brief: (§2)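 Cells cultured in DMEM with 10% heat-inactivated fetal calf serum at 37 °C, 5% CO2, plated overnight and then exposed to 10 µM compound for 24 h. MTT was added for the last 4 h, formazan dissolved in DMSO and read at 570 nm. Values are mean % cytotoxicity ± SD from three separate experiments.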

[6] = test system: HepG2; assay: Induction of nitric oxide release in human HepG2 cells at 100 uM […] by Griess assay; type: functional, cell-based
[7] = Antiproliferative activity against human L02 cells at 10 uM after 24 hrs by MTT assay; type: cell-based; conditions: for inhibition at 24 h, 10 µM: L02 cells; for Activity: l02, 24 h, 10 µM; method in brief: as §2
[8] = test system: Bel-7402; assay: Induction of nitric oxide release in human Bel7402 cells at 5 uM for 24 hrs pretreated with hemoglobin for 1 hr by Griess assay; type: functional, cell-based
Method in brief: (§3)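 BEL-7402 cells in 24-well plates were pretreated in triplicate with hemoglobin (0, 1, 5, 10 or 20 µM) for 1 h, then given compound at 5 or 10 µM for 24 h. NO in the cells was measured by Griess assay and reported as mean concentration for each condition.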

[9] = test system: Bel-7402; assay: Induction of nitric oxide release in human Bel7402 cells at 10 uM for 24 hrs pretreated with hemoglobin for 1 hr by Griess assay; type: functional, cell-based; method in brief: as §3
[10] = test system: Bel-7402; assay: Antiproliferative activity against human Bel7402 cells at 10 uM for 24 hrs pretreated with hemoglobin for 1 hr by MTT assay; type: functional, cell-based
Method in brief: (§4)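 BEL-7402 cells in 24-well plates were pretreated in triplicate with hemoglobin (0, 1, 5, 10 or 20 µM) for 1 h as an NO scavenger. Compound was then added at 5 or 10 µM for 24 h and cytotoxicity read by MTT. Data are mean % cytotoxicity for each condition.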

[11] = test system: Bel-7402; assay: Antiproliferative activity against human Bel7402 cells at 5 uM for 24 hrs pretreated with hemoglobin for 1 hr by MTT assay; type: functional, cell-based; method in brief: as §4

| Compound | IC50 [1] [µM] | IC50 [2] [µM] | other results |
| --- | --- | --- | --- |
| CC(=O)O[C@H]1CC[C@]2(C)[C@H]3C(=O)C=C4[C@@H]5C[C@@](C)(C(=O)OCCOCCOc6no[n+]([O-])c6S(=O)(=O)c6ccccc6)CC[C@]5(C)CC[C@@]4(C)[C@]3(C)CC[C@H]2C1(C)C | 31.4 | 21.4 | – |
| COC(=O)[C@@]1(C)CC[C@]2(C)CC[C@]3(C)C(=CC(=O)[C@@H]4[C@@]5(C)CC[C@H](OC(=O)CCC(=O)OCC#CCOc6no[n+]([O-])c6S(=O)(=O)c6ccccc6)C(C)(C)[C@@H]5CC[C@]43C)[C@@H]2C1 | 11.6 | 13.4 | – |
| COC(=O)[C@@]1(C)CC[C@]2(C)CC[C@]3(C)C(=CC(=O)[C@@H]4[C@@]5(C)CC[C@H](OC(=O)CCC(=O)OCCOc6no[n+]([O-])c6S(=O)(=O)c6ccccc6)C(C)(C)[C@@H]5CC[C@]43C)[C@@H]2C1 | 18.2 | 7.85 | – |
| CC(=O)O[C@H]1CC[C@]2(C)[C@H]3C(=O)C=C4[C@@H]5C[C@@](C)(C(=O)OCCCOc6no[n+]([O-])c6S(=O)(=O)c6ccccc6)CC[C@]5(C)CC[C@@]4(C)[C@]3(C)CC[C@H]2C1(C)C | 11.5 | 15.3 | – |
| O=S(=O)(c1ccccc1)c1c(OC/C=C/CO)no[n+]1[O-] | – | – | growth inhibition (GI) [5]: Active; Activity [7]: Toxic |
| CC(=O)O[C@H]1CC[C@]2(C)[C@H]3C(=O)C=C4[C@@H]5C[C@@](C)(C(=O)NCCOc6no[n+]([O-])c6S(=O)(=O)c6ccccc6)CC[C@]5(C)CC[C@@]4(C)[C@]3(C)CC[C@H]2C1(C)C | 23.7 | 14.2 | – |
| O=S(=O)(c1ccccc1)c1c(OCCCCO)no[n+]1[O-] | – | – | growth inhibition (GI) [5]: Active; Activity [7]: Toxic |
| COC(=O)[C@@]1(C)CC[C@]2(C)CC[C@]3(C)C(=CC(=O)[C@@H]4[C@@]5(C)CC[C@H](OC(=O)CCC(=O)OCCCCOc6no[n+]([O-])c6S(=O)(=O)c6ccccc6)C(C)(C)[C@@H]5CC[C@]43C)[C@@H]2C1 | 36.5 | 8.2 | – |
| O=S(=O)(c1ccccc1)c1c(OCCCO)no[n+]1[O-] | – | – | growth inhibition (GI) [5]: Active; Activity [7]: Toxic |
| COC(=O)[C@@]1(C)CC[C@]2(C)CC[C@]3(C)C(=CC(=O)[C@@H]4[C@@]5(C)CC[C@H](OC(=O)CCC(=O)OCCCOc6no[n+]([O-])c6S(=O)(=O)c6ccccc6)C(C)(C)[C@@H]5CC[C@]43C)[C@@H]2C1 | 13.4 | 9.22 | – |
| CC1(C)[C@@H](O)CC[C@]2(C)[C@H]3C(=O)C=C4[C@@H]5C[C@@](C)(C(=O)NCC(=O)OCCOc6no[n+]([O-])c6S(=O)(=O)c6ccccc6)CC[C@]5(C)CC[C@@]4(C)[C@]3(C)CC[C@@H]12 | 9.06 | 1.38 | – |
| CC(=O)O[C@H]1CC[C@]2(C)[C@H]3C(=O)C=C4[C@@H]5C[C@@](C)(C(=O)OCCOc6no[n+]([O-])c6S(=O)(=O)c6ccccc6)CC[C@]5(C)CC[C@@]4(C)[C@]3(C)CC[C@H]2C1(C)C | 14.7 | 3.84 | – |
| CC(O)CCOc1no[n+]([O-])c1S(=O)(=O)c1ccccc1 (centres undefined) | – | – | growth inhibition (GI) [5]: Active; Activity [7]: Toxic |
| O=S(=O)(c1ccccc1)c1c(OCC#CCO)no[n+]1[O-] | – | – | growth inhibition (GI) [5]: Active; Activity [7]: Toxic |
| CC1(C)[C@@H](O)CC[C@]2(C)[C@H]3C(=O)C=C4[C@@H]5C[C@@](C)(C(=O)O)CC[C@]5(C)CC[C@@]4(C)[C@]3(C)CC[C@@H]12 [ENOXOLONE] | > 50 | > 50 | – |
| COC(=O)[C@@]1(C)CC[C@]2(C)CC[C@]3(C)C(=CC(=O)[C@@H]4[C@@]5(C)CC[C@H](OC(=O)CCC(=O)OCCOCCOc6no[n+]([O-])c6S(=O)(=O)c6ccccc6)C(C)(C)[C@@H]5CC[C@]43C)[C@@H]2C1 | 15.7 | 19.9 | – |

Now from value to compound, other results behind:

| IC50 [1] [µM] | IC50 [2] [µM] | Compound | other results |
| --- | --- | --- | --- |
| 5.18 | 3.78 | CC1(C)[C@@H](O)CC[C@]2(C)[C@H]3C(=O)C=C4[C@@H]5C[C@@](C)(C(=O)NCC(=O)OCCOCCOc6no[n+]([O-])c6S(=O)(=O)c6ccccc6)CC[C@]5(C)CC[C@@]4(C)[C@]3(C)CC[C@@H]12 | – |
| 3.79 | 0.43 | CC1(C)[C@@H](O)CC[C@]2(C)[C@H]3C(=O)C=C4[C@@H]5C[C@@](C)(C(=O)NCC(=O)OCCCOc6no[n+]([O-])c6S(=O)(=O)c6ccccc6)CC[C@]5(C)CC[C@@]4(C)[C@]3(C)CC[C@@H]12 | Activity [3]: Non-toxic; Activity [4]: Active; inhibition of growth at 10 µM [5]: > 83.5%; Activity [6]: Active; inhibition at 24 h, 10 µM [7]: < 18% |
| 2.03 | 0.9 | COc1cccc2c1C(=O)c1c(O)c3c(c(O)c1C2=O)C[C@@](O)(C(=O)CO)C[C@@H]3O[C@H]1C[C@H](N)[C@H](O)[C@H](C)O1 [DOXORUBICIN] | – |
| 3.39 | 0.84 | CC1(C)[C@@H](O)CC[C@]2(C)[C@H]3C(=O)C=C4[C@@H]5C[C@@](C)(C(=O)NCC(=O)OCC#CCOc6no[n+]([O-])c6S(=O)(=O)c6ccccc6)CC[C@]5(C)CC[C@@]4(C)[C@]3(C)CC[C@@H]12 | Activity [3]: Non-toxic; Activity [4]: Active; inhibition of growth at 10 µM [5]: > 83.5%; Activity [6]: Active; inhibition at 24 h, 10 µM [7]: < 18% |
| 6.4 | 9.47 | CC(=O)O[C@H]1CC[C@]2(C)[C@H]3C(=O)C=C4[C@@H]5C[C@@](C)(C(=O)NCC(=O)OCCOCCOc6no[n+]([O-])c6S(=O)(=O)c6ccccc6)CC[C@]5(C)CC[C@@]4(C)[C@]3(C)CC[C@H]2C1(C)C | – |
| 7.4 | 2.47 | CC1(C)[C@@H](O)CC[C@]2(C)[C@H]3C(=O)C=C4[C@@H]5C[C@@](C)(C(=O)NCCOc6no[n+]([O-])c6S(=O)(=O)c6ccccc6)CC[C@]5(C)CC[C@@]4(C)[C@]3(C)CC[C@@H]12 | – |
| 2.9 | 2.94 | COC(=O)[C@@]1(C)CC[C@]2(C)CC[C@]3(C)C(=CC(=O)[C@@H]4[C@@]5(C)CC[C@H](OC(=O)CCC(=O)NCCOc6no[n+]([O-])c6S(=O)(=O)c6ccccc6)C(C)(C)[C@@H]5CC[C@]43C)[C@@H]2C1 | – |
| 7.5 | 15 | CC(=O)O[C@H]1CC[C@]2(C)[C@H]3C(=O)C=C4[C@@H]5C[C@@](C)(C(=O)OCC#CCOc6no[n+]([O-])c6S(=O)(=O)c6ccccc6)CC[C@]5(C)CC[C@@]4(C)[C@]3(C)CC[C@H]2C1(C)C | – |
| 6.78 | 0.25 | CC1(C)[C@@H](O)CC[C@]2(C)[C@H]3C(=O)C=C4[C@@H]5C[C@@](C)(C(=O)NCC(=O)OCCCCOc6no[n+]([O-])c6S(=O)(=O)c6ccccc6)CC[C@]5(C)CC[C@@]4(C)[C@]3(C)CC[C@@H]12 | growth inhibition (GI) [8]: inactive; growth inhibition (GI) [9]: inactive; Activity [10]: inactive; Activity [3]: Non-toxic; Activity [4]: Active; Activity [11]: inactive; inhibition of growth at 10 µM [5]: > 83.5%; Activity [6]: Active; inhibition at 24 h, 10 µM [7]: < 18% |

Source: ChEMBL document CHEMBL1268967, “Synthesis and biological evaluation of furoxan-based nitric oxide-releasing derivatives of glycyrrhetinic acid as anti-hepatocellular carcinoma agents” (Bioorg Med Chem Lett, 2010)
